Key:
[1] = target: T1, Protein kinase C (PKC) (Homo sapiens) (UniProt O94806+P41743+P17252+P05129+Q05655+P05771+Q05513+Q02156+P24723+Q15139+Q04759); assay: Retained protein kinase C activity in the presence of 1.25 uM compound; assay type: functional
Method in brief: (§1)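 Assay at pH 7.5, 25 mM Tris, 10 mM MgCl2, 0.1 mM CaCl2, 40 µg/mL histone, 10 µM ATP with [γ-32P]ATP, 20 µg/mL phosphatidylserine, 2.5 µM OAG. Compound added in ethanol before enzyme; 20 min at 30 °C; TCA-precipitated 32P-histone counted; 0.1% ethanol control; duplicates in three trials, fresh enzyme each.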

[2] = target: T1, Protein kinase C (PKC) (Homo sapiens); assay: Retained protein kinase C activity in the presence of 10 uM compound; assay type: functional; method in brief: as §1
[3] = target: T1, Protein kinase C (PKC) (Homo sapiens); assay: Retained protein kinase C activity in the presence 2.5 uM compound; assay type: functional; method in brief: as §1
[4] = target: T1, Protein kinase C (PKC) (Homo sapiens); assay: Retained protein kinase C activity in the presence of 20 uM compound; assay type: functional; method in brief: as §1
[5] = target: T1, Protein kinase C (PKC) (Homo sapiens); assay: Retained protein kinase C activity in the presence of 40 uM compound; assay type: functional; method in brief: as §1
[6] = target: T1, Protein kinase C (PKC) (Homo sapiens); assay: Retained protein kinase C activity in the presence of 5 uM compound; assay type: functional; method in brief: as §1
[7] = target: T1, Protein kinase C (PKC) (Homo sapiens); assay: Inhibition of Protein Kinase C purified from HL-60 cells; assay type: cell-free; method in brief: as §1

Row | SMILES | Activity [1] [%] | Activity [2] [%] | Activity [3] [%] | Activity [4] [%] | Activity [5] [%] | Activity [6] [%] | ID50 [7] [µM]
1 | CCCCCCCCCCCCCCCCOCC(COCC[N+](C)(C)C)OC (stereo unspecified) | 92 | 73 | 91 | 57 | 43 | 83 | 31
2 | CCCCCCCCCCCCCCCCCC1OCC(C[N+](C)(C)CCCO)O1 (stereo unspecified) | 99 | 56 | 99 | 36 | 12 | 61 | 13
3 | CCCCCCCCCCCCCCCCSCC(C[N+](C)(C)CCO)OC (stereo unspecified) | 97 | 60 | 90 | 54 | 42 | 73 | 27
4 | CCCCCCCCCCCCCCCCSCC(C[N+](C)(C)C)OC (stereo unspecified) | 112 | 74 | 88 | 54 | 29 | 81 | 25
5 | CC1(C)OC[C@@H](C[N+](C)(C)CCO)O1 | 88 | 88 | 84 | 96 | 87 | 87 | > 40
6 | CCCCCCCCCCCCCCCCSCC(C[N+](C)(C)CCCO)OCC (stereo unspecified) | 78 | 60 | 64 | 59 | 37 | 67 | 26
7 | CCCCCCCCCCCCCCCCOCC(COCCO)OC (stereo unspecified) | 98 | 66 | 86 | 53 | 43 | 72 | 28
8 | CCCCCCCCCCCCCCCCSCC(C[N+](C)(C)CCO)OCC (stereo unspecified) | 92 | 70 | 84 | 66 | 47 | 70 | 37
9 | COC(COc1cccc2ccccc12)C[N+](C)(C)CCO (stereo unspecified) | 99 | 89 | 99 | 87 | 90 | 83 | > 40
10 | CCCCCCCCCCCCCCCCCCSCC(C[N+](C)(C)CCCO)OC (stereo unspecified) | 75 | 39 | 56 | 27 | 23 | 49 | 5
11 | CCCCCCCCCCCCCCCCCCOCC(COP(=O)([O-])OCC[N+](C)(C)C)OC (stereo unspecified) | 99 | 60 | 93 | 40 | 29 | 73 | 12
12 | CCCCCCCCCCCCCCCCC[C@@H]1OC[C@@H](C[N+](C)(C)CCCO)O1 | 94 | 56 | 90 | 43 | 19 | 70 | 17
13 | CCCCCCCCCCCCCCCCOCC(C[N+](C)(C)CCO)OC (stereo unspecified) | 107 | 64 | 95 | 42 | 29 | 87 | 17
